“Also recorded” adds a separate entry of the source.
Legend:
[1] = system: Chinese patients with type 2 diabetes; test: Safety and tolerability; assay type: in vivo, human; conditions: during the study
In short: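 Adults aged 20–70 with T2D and BMI ≥ 23.0 kg/m2 received once-weekly SC test compound or placebo, followed by 4 weeks of follow-up. AEs were recorded on an electronic CRF with investigator-assessed relatedness. TEAEs were events arising or worsening after treatment start. Also collected: laboratory values, vital signs, ECG, injection-site reactions and hypoglycaemia (glucose ≤ 70.0 mg/dL, graded per International Hypoglycaemia Study Group). All enrolled patients were included.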

[2] = Tirzepatide plasma pharmacokinetics after multiple SC doses; assay type: in vivo, human; conditions: Chinese patients with T2D, QW SC 2.5–15.0 mg
In short: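 Plasma test compound concentrations were measured after once-weekly SC doses escalated from 2.5 mg by 2.5 mg every 4 weeks, to 10.0 mg or 15.0 mg. Cmax, AUC, Tmax and T½ were derived. T½ was calculated over periods both shorter and longer than the resulting T½. Patients with ≥1 dose and evaluable data were analysed.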

[3] = system: Chinese patients with type 2 diabetes; test: Pharmacodynamics: change from baseline in HbA1c, FPG, 7-point SMBG, meal intake; assay type: in vivo, human; conditions: both tirzepatide groups; not apparent in placebo
[4] = system: Chinese patients with type 2 diabetes; test: Immunogenicity: anti-drug antibodies; assay type: in vivo, human
In short: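 Randomised 5:1, double-blind, placebo-controlled. Test compound or placebo given once weekly SC, starting at 2.5 mg and rising 2.5 mg every 4 weeks to 10.0 or 15.0 mg. Frequency and percentage of patients with pre-existing and treatment-emergent ADAs were recorded. Treatment-induced meant a titer twofold/1-dilution above the minimum required dilution with no baseline ADA. Treatment-boosted meant a fourfold/2-dilution titer rise over a positive baseline.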

[5] = global and Japanese patient populations, single and multiple doses; cited from earlier work
[6] = all 20 patients treated with tirzepatide, treatment-induced

SMILES: CC[C@H](C)[C@H](NC(=O)[C@H](CC(C)C)NC(=O)[C@H](Cc1c[nH]c2ccccc12)NC(=O)[C@H](CCC(N)=O)NC(=O)[C@@H](NC(=O)[C@H](Cc1ccccc1)NC(=O)[C@H](C)NC(=O)[C@H](CCCCNC(=O)COCCOCCNC(=O)COCCOCCNC(=O)CC[C@H](NC(=O)CCCCCCCCCCCCCCCCCCC(=O)O)C(=O)O)NC(=O)[C@H](CCC(N)=O)NC(=O)[C@H](C)NC(=O)[C@@H](NC(=O)[C@H](CCCCN)NC(=O)[C@H](CC(=O)O)NC(=O)[C@H](CC(C)C)NC(=O)C(C)(C)NC(=O)[C@@H](NC(=O)[C@H](CO)NC(=O)[C@H](Cc1ccc(O)cc1)NC(=O)[C@H](CC(=O)O)NC(=O)[C@H](CO)NC(=O)[C@@H](NC(=O)[C@H](Cc1ccccc1)NC(=O)[C@@H](NC(=O)CNC(=O)[C@H](CCC(=O)O)NC(=O)C(C)(C)NC(=O)[C@@H](N)Cc1ccc(O)cc1)[C@@H](C)O)[C@@H](C)O)[C@@H](C)CC)[C@@H](C)CC)C(C)C)C(=O)N[C@@H](C)C(=O)NCC(=O)NCC(=O)N1CCC[C@H]1C(=O)N[C@@H](CO)C(=O)N[C@@H](CO)C(=O)NCC(=O)N[C@@H](C)C(=O)N1CCC[C@H]1C(=O)N1CCC[C@H]1C(=O)N1CCC[C@H]1C(=O)N[C@@H](CO)C(N)=O [Tirzepatide, tirzepatide]
- deaths or SAEs in patients receiving tirzepatide ([1]; both tirzepatide groups): no serious adverse events reported; also recorded: No deaths or SAEs occurred
- changes in vital signs measurements [1]: No clinically meaningful changes
- T½, range of values across weeks and cohorts [2]: 124 to 145 h
- meal intake between baseline and end of study [3]: trend towards a decrease
- ADA-positive patients post-baseline, number ([4]; 2.5–10.0 mg group): five
- ADA-positive patients post-baseline, number ([4]; 2.5–15.0 mg group): three
- ADA-positive patients post-baseline, number [4, 6]: Eight
- ADA-positive patients post-baseline, percentage [4, 6]: 40%
- ADAs at baseline ([4]; baseline): No ADAs were detected
- impact of ADA-positive status on safety, PK and PD ([4]; in vivo): no apparent impact
- median Tmax range [5]: 24 to 48 h
